Results: PubChem BioAssay AID504490 (NMMLSC, 2011)
The whole screen tested about 340,000 compounds, of which about 1,100 (0.32%) were called active. Shown is part of a subset that was picked to be rich in actives. A number with no mark means an inactive call.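 The calls were made as follows: active = inhibition above a set limit, near 3 SD of compounds lacking own fluorescence (cut at about 54% in these data); inactive = the rest.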

tested on: beta-arrestin 1 C-terminal peptide binding to AP2 beta2-adaptin appendage (human); experiment: blockers of arrestin peptide association with AP2 adaptin – biochemical, GPCR trafficking, flow cytometry, primary screen (AID 504490); conditions: FITC-arrestin peptide / GST-AP2 beads, at 10 µM, hits give high values, AP2 beta2 appendage carries R879A mutation;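 also: plate controls were DMSO wells for no effect and 5 µM unlabelled arrestin peptide for full effect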
Summary of the method: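 Test system: GST-tagged AP2 beta2-adaptin appendage (R879A) on 4 µm glutathione beads; also added: fluorescein-tagged arrestin peptide at 50 nM final; timing: 12 min plus 1 h, RT; signal: flow cytometry, FL1 (488/535 nm); read-out: percent drop in bead-associated FITC signal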

| Structure (SMILES) | inhibition |
| --- | --- |
| CCC(=O)Nc1nc2ccccc2n1Cc1ccccc1C | 69.6% (active) |
| CCOc1ccccc1C1CC(c2ccc(Cl)cc2)Nc2nc(N)nn21 (centres undefined) | 10.8% |
| COC(=O)C1=C(C)N(C)C(C)=C(C(=O)OC)C1c1cccc(Br)c1 | -3.12% |
| O=C(COc1ccc(F)cc1Br)NCC1COc2ccccc2O1 (centres undefined) | 0.24% |
| COc1ccc(-n2ncc3c2CC(C)(C)CC3NC(=O)CCc2c(C)noc2C)cc1 (centres undefined) | 5.75% |
| CN(CCCC(=O)Nc1nccs1)S(=O)(=O)c1ccc(Cl)cc1 | -5.07% |
| c1ccc(Cc2ccc(OCCn3ccnc3)cc2)cc1 | -5.61% |
| CC(C)c1ccc(NC(=S)NC2CC3C=CC2C3)cc1 (centres undefined) | -12.9% |
| Cc1nc2c(ncn2-c2ccccc2)c(=O)n1NC(=O)CN1CCCC1 | -8.96% |
| CCOC(=O)c1ccc(NC(=S)N2CCN(c3ccccn3)CC2)cc1 | -3.13% |
| C=CCO/N=C(\C)c1c(O)c(C)c(-c2ccccc2)n(-c2ccccc2)c1=O | 32.4% |
| CCOc1ccccc1OCC(=O)Nc1ccccc1C(=O)NC1CC1 | -8.99% |
| CN=C1S/C(=C\c2c(OC)cc(OC)cc2OC)C(=O)N1C | 7.51% |
| CC(=O)c1c(C)[nH]c(C(=O)COC(=O)CCOc2ccc(C)cc2)c1C | 5.24% |
| Cc1cccc(N2CCN(c3ccc(NC(=O)/C=C\C(=O)O)cc3)CC2)c1 | 15.9% |
| COc1ccc(C(C)(C)C)cc1NC(=O)CCN1C(=O)C2CCCCC2C1=O (centres undefined) | 4.94% |
| O=C(C1CCCO1)N1CCN(S(=O)(=O)c2ccc(Br)cc2)CC1 (centres undefined) | 54.4% (active) |
| Cc1ccc(C(=O)NC(C)c2ccccc2)cc1Br (centres undefined) | -2.36% |
| CC(Oc1ccccc1)C(=O)NN1Cc2ccccc2C1=N (centres undefined) | 59.1% (active) |
| O=C(CN1C(=O)COc2ccc(Cl)cc21)Nc1ccc(N2CCOCC2)cc1 | 3.15% |

| Structure (SMILES) | inhibition |
| --- | --- |
| CC(=O)Nc1ccc(S(=O)(=O)N2CCC(N(C)CCC(C)C)CC2)cc1 | -0.3% |
| O=C(NC1=CC(=O)c2ccccc2C1=O)c1ccccc1 | 19.2% |
| CCn1c(C)nc2cc(C(=O)NNS(=O)(=O)c3ccc(C)cc3C)ccc21 | -9.91% |
| Cc1ccc(C)c(NC(=S)NNC(=S)Nc2ccc(C(C)C)cc2)c1 | 60.6% (active) |
| Oc1ccc(C2Nc3cccc4cccc(c34)N2)cc1 | 56.2% (active) |
| Cn1c(SCc2nc3ccccc3s2)nnc1-c1ccc2c(c1)OCO2 | -3.99% |
| CN(C(=O)COC(=O)c1cc(=O)[nH]c2ccccc12)C1CCCCC1 | 54.7% (active) |
| CCN(CC(=O)NCc1ccco1)S(=O)(=O)c1ccc(F)cc1 | 24.4% |
| Cc1ccc(-c2cccc([C@H]3[C@@H]4C=CC[C@@H](C)[C@@H]4C(=O)N3Cc3ccccc3)c2)cc1 | -6.59% |
| CCN1C[C@@H]2[C@@H]3C(=O)N(Cc4ccccc4)C(=O)[C@@H]3[C@](Cc3ccccc3)(C(=O)OC)N2C1=NC1CCCCC1 | 4.73% |
| CC(NCCc1ccc(S(N)(=O)=O)cc1)C(=O)NCc1ccccc1 (centres undefined) | 57.4% (active) |
| CCc1ccccc1OCC(=O)Nc1ccc(C)c(S(=O)(=O)N2CCCCCC2)c1 | 10.8% |
| Cc1cc(C)cc(C(=O)NC(=S)Nc2ccc3[nH]c(=O)[nH]c3c2)c1 | 10.9% |
| NC(=O)C1CCN(C(=O)CC2C(=O)NCCN2Cc2cccc(Oc3ccccc3)c2)CC1 (centres undefined) | 68.5% (active) |
| O=C(NNc1cc(Cl)cc(Cl)c1)c1c(F)cccc1Cl | -11.9% |
| COC(=O)c1cc(NC(=O)c2nn(C)c(=O)c3ccccc23)cc(C(=O)OC)c1 | 66.5% (active) |
| O=C(Nc1ccccc1N1CCOCC1)c1ccncc1 | -0.66% |
| Cc1ccc(S(=O)(=O)N2CCN(C(=O)c3ccccc3-c3nc4ccccc4s3)CC2)c(C)c1 | 66.5% (active) |
| COc1cccc(-n2c(SCC(=O)NC3CCS(=O)(=O)C3)nc3ccccc3c2=O)c1 (centres undefined) | -2.41% |
| CC(CN1CCOCC1)OC(=O)c1ccc(Cl)cc1Cl (centres undefined) | 8.15% |

| Structure (SMILES) | inhibition |
| --- | --- |
| Cn1c(N)c(C(=O)COC(=O)c2ccc3ccccc3c2)c(=O)n(C)c1=O | 7.54% |
| CCCCN(C(=O)CSCc1ccc(C)cc1)c1c(N)n(Cc2ccccc2)c(=O)[nH]c1=O | -0.62% |
| COc1cccc(OCC(O)CNC(=O)c2oc3c(C)c(C)ccc3c2C)c1 (centres undefined) | 2.32% |
| CCc1cccc2c(C=C(C#N)C#N)cn(CC(=O)N3CCCCC3)c12 | 9.35% |
| CC(Oc1ccccc1)C(=O)Nc1c2c(nn1-c1ccccc1)CS(=O)C2 (centres undefined) | 4.67% |
| CC(=O)N(C1=C(Cl)C(=O)c2ccccc2C1=O)c1ccc(C(=O)O)cc1 | 64.7% (active) |
| O=C(Nc1ccccc1)N1CCN(C2c3ccccc3-c3ccccc32)CC1 | -3.43% |
| COC(=O)C1=C(C(=O)OC)C2(OC1c1ccc(Br)cc1)C(=O)c1ccccc1C2=O (centres undefined) | 7.98% |
| N#CCCN(C(=O)COC(=O)c1ccc(S(=O)(=O)N2CCCCCC2)cc1)c1ccccc1 | -3.59% |
| CCOc1ccc(C(C)=O)cc1COC(=O)CN1C(=O)NC2(CCCC2)C1=O | 3.04% |
| CC(=O)Nc1ccc(NC(=O)CSC2=NS(=O)(=O)c3ccccc3N2)cc1 | 22% |
| Cc1cccc(NC(=S)NC(=O)c2ccc(Br)o2)c1 | 61.8% (active) |
| O=C(NCCN1CCOC1=O)C1CCC(=O)N(CCc2ccc(Cl)cc2)C1 (centres undefined) | -10.1% |
| NC(=O)c1ccc(Nc2ccc3c(c2)CCC3)c([N+](=O)[O-])c1 | 38.4% |
| CN(CCc1cn[nH]c1)C(=O)CC1C(=O)NCCN1Cc1cccc(Oc2ccccc2)c1 (centres undefined) | 9% |
| COC(=O)[C@H](C(C)C)n1c(C)c(C(C)=O)c(C(C)=O)c1C | -0.72% |
| NS(=O)(=O)c1ccc2nc(NC(=O)CS(=O)(=O)c3ccc(F)cc3)sc2c1 | 3.77% |
| CCc1noc(C)c1C(=O)N1CCCC(N2CCN(c3ccc(F)cc3)CC2)C1 (centres undefined) | 7.14% |
| CN(C(=O)c1cccc([N+](=O)[O-])c1)c1ccccc1C(=O)NCc1ccccc1 | -22.1% |
